The text below walks through data of ChEMBL document CHEMBL1142659, “The role of intracellularly released formaldehyde and butyric acid in the anticancer activity of acyloxyalkyl esters” (J Med Chem, 2005).

Molecules are shown by their SMILES.

Common to all, as to assay type: functional, cell-based
In one assay the test system is HT-29. The assay can be described thus: Concentration required for 50% inhibition of human HT-29 cell proliferation. The procedure, abridged:
(§1)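 Solid-tumour lines (HT-29, PC-3, MES-SA, and its mdr-1/P-glycoprotein-high MES-SA/Dx5 subclone) were seeded at (2.5-5) × 10^3 cells per well. They were exposed to escalating prodrug concentrations for 4 days, then harvested. Proliferation was measured by Hoechst DNA staining, and IC50 values are given in µM.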

The subject of the next assay is PC-3. In words: Concentration required for 50% inhibition of human PC-3 cell proliferation. In short, it runs like this: as §1
The nature of assay [1]: Concentration required for 50% inhibition of human MES-DX5 cell proliferation. In short, it runs like this:
as §1

A further assay has as its system HL-60. In words: Concentration required for 50% inhibition of human HL-60 cell proliferation. The procedure, abridged:
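HL-60 leukemia cells, including the multidrug-resistant HL-60/MX2 subline with altered topoisomerase II activity, were seeded at (2.5-5) × 10^3 cells per well. They were exposed to escalating prodrug concentrations for 4 days. Proliferation was read by Alamar blue, and IC50 values are given in µM.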

The next assay has as its system MES-SA. In words: Concentration required for 50% inhibition of human MES-SA cell proliferation. In short, it runs like this: as §1

A word on the IC50: it is the midpoint of a concentration-inhibition curve. The low end stands for greater potency in that assay, the high end for weaker potency in that assay. `CCCC(=O)OCOC(=O)C(C)(C)C` [AN-9]: the IC50 in the assay with HT-29 turned out to be 52 µM; in the assay with PC-3, 56 µM; in assay [1] it was 46 µM; in the assay with HL-60, 36 µM; with MES-SA, 40 µM.
